Source: ChEMBL document CHEMBL1152591, “Design, synthesis and structure-activity relationship of 2-(3',4',5'-trimethoxybenzoyl)-benzo[b]furan derivatives as a novel class of inhibitors of tubulin polymerization” (Bioorg Med Chem, 2009)

Legend:
K562 [1] = experiment: Cell cycle arrest in human K562 cells assessed as accumulation at S phase at 26 nM after 24 hrs by flow cytometry; format: functional
In short: (§1)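 K562 leukaemia cells were cultured for 24 h with compound at one fixed concentration. DNA content per cell was measured by the standard propidium iodide procedure and flow cytometry. Proportions of cells in the sub-G0–G1 (apoptotic), G0–G1, S and G2–M peaks were compared with an untreated control.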

[2] = Cytotoxicity against human Molt4/C8 cells after 2 days; conditions: MOLT-4, 48 h
K562 [3] = experiment: Cell cycle arrest in human K562 cells assessed as accumulation at G2 phase at 26 nM after 24 hrs by flow cytometry; format: functional; in short: as §1
Bos taurus = organism: Bos taurus; experiment: Displacement of [3H]colchicine from bovine tubulin at 5 uM
In short: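 Reaction mixtures held 1 μM bovine brain tubulin, 5 μM [3H]colchicine and 5 μM test compound. Inhibition of radiolabelled colchicine binding to tubulin is expressed as percent inhibition.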

[4] = Inhibition of bovine tubulin polymerization; design: species or system Bos taurus
In short: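 Purified bovine brain tubulin (10 μM) in glutamate buffer was preincubated with varying compound concentrations at 30 °C, then cooled to 0 °C. GTP was added and the mixture warmed to 30 °C in a recording spectrophotometer. Assembly was followed by turbidity.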

HeLa = experiment: Cytotoxicity against human HeLa cells after 2 days; format: functional, cell-based; conditions: 48 h
L1210 = experiment: Cytotoxicity against mouse L1210 cells after 2 days; format: functional, cell-based; conditions: L1210, 48 h
In short: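 Cells were incubated with the compounds at 37 °C for two days, then counted on a Coulter counter. IC50 is the concentration that inhibits cell proliferation by 50%.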

K562 [5] = experiment: Cell cycle arrest in human K562 cells assessed as accumulation at G1 phase at 26 nM after 24 hrs by flow cytometry; format: functional; in short: as §1
K562 [6] = experiment: Cell cycle arrest in human K562 cells assessed as accumulation at sub-G0/G1 phase at 26 nM after 24 hrs by flow cytometry; format: functional; in short: as §1
FM3A = experiment: Cytotoxicity against mouse FM3A0 cells after 2 days; format: functional, cell-based; conditions: 48 h

Work on `COc1ccc2c(C)c(C(=O)c3cc(OC)c(OC)c(OC)c3)oc2c1` yielded an Activity (K562 [1]) of 16.62%, an IC50 [2] of 19 nM and an Activity (K562 [3]) of 81.19%. The Activity (Bos taurus) was 97%, the IC50 [4] was 550 nM and the IC50 (HeLa) was 3.2 nM. The IC50 (L1210) was 24 nM, the Activity (K562 [5]) was 2.19% and the Activity (K562 [6]) was 4.9%. It also gave an IC50 (FM3A) of 27 nM.
